Calls of active or inactive are those of the source. No cut-off for these calls is given here.
Tests used:
[1] = molecular target: Ankyrin repeat and protein kinase domain-containing protein 1 (Homo sapiens) (UniProt Q8NFD2); assay: Binding affinity to wild-type human partial length ANKK1 (M1 to A305 residues) expressed in mammalian expression system assessed as residual binding level at 1 uM by Kinomescan method relative to control
Procedure, shortened: (§1)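 Single-concentration KINOMEscan (DiscoverX) binding screen at 1 μM against a panel of 468 purified kinases and mutants. The read-out is binding relative to control.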

[2] = molecular target: Calcium/calmodulin-dependent protein kinase type II subunit beta (Homo sapiens) (UniProt Q13554); assay: Binding affinity to wild-type human partial length CAMK2B (M1 to Q380 residues) expressed in bacterial expression system assessed as residual binding level at 1 uM by Kinomescan method relative to control
[3] = molecular target: Calcium/calmodulin-dependent protein kinase kinase 1 (Homo sapiens) (UniProt Q8N5S9); assay: Binding affinity to wild-type human partial length CAMKK1 (R65 to E414 residues) expressed in bacterial expression system assessed as residual binding level at 1 uM by Kinomescan method relative to control
Calcium/calmodulin-dependent protein kinase kinase 1 (Homo sapiens), sequence (Q8N5S9 whole entry, looked up, the tested form may be a part): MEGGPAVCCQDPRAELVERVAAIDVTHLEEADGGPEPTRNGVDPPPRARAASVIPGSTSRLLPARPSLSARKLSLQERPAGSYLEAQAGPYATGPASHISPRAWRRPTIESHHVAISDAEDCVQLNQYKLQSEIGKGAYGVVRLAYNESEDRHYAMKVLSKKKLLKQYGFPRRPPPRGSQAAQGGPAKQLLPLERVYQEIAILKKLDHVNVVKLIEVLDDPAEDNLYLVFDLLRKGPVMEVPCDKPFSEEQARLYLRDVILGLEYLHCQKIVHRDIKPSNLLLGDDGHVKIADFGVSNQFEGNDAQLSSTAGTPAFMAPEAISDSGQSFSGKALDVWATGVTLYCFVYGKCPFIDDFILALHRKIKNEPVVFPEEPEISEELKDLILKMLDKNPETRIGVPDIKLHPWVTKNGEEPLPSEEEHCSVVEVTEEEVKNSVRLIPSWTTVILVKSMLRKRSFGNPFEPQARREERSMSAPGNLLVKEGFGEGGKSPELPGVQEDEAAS
Procedure, shortened: (§2)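 Kinome-wide competition binding screen against a panel of 468 purified kinases/mutants, with the test compound at a single concentration of 1 μM. Read-out is the relative binding activity of each kinase in the presence of compound.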

[4] = molecular target: Serine/threonine-protein kinase DCLK1 (Homo sapiens) (UniProt O15075); assay: Binding affinity to wild-type human partial length DCAMKL1 (L270 to A662 residues) expressed in mammalian expression system assessed as residual binding level at 1 uM by Kinomescan method relative to control; procedure, shortened: as §2
[5] = molecular target: Ephrin type-B receptor 1 (Homo sapiens) (UniProt P54762); assay: Binding affinity to wild-type human partial length EPHB1 (P589 to T911 residues) expressed in bacterial expression system assessed as residual binding level at 1 uM by Kinomescan method relative to control
[6] = molecular target: Mitogen-activated protein kinase 1 (Homo sapiens) (UniProt P28482); assay: Binding affinity to wild-type human full length ERK2 (M1 to S360 residues) expressed in bacterial expression system assessed as residual binding level at 1 uM by Kinomescan method relative to control
Mitogen-activated protein kinase 1 (Homo sapiens), sequence (P28482 whole entry, the tested form may be a part): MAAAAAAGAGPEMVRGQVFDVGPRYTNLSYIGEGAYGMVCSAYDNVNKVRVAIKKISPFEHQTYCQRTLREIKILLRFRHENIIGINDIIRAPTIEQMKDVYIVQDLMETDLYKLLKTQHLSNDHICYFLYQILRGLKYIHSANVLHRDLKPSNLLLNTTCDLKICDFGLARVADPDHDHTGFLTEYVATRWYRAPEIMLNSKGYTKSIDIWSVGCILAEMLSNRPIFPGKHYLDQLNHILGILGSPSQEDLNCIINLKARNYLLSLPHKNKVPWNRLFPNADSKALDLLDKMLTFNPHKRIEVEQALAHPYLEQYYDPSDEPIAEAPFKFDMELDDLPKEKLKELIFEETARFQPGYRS
Procedure, shortened: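 KINOMEscan competition binding against 468 purified kinases/mutants, test compound at 1 µM; residual binding relative to control.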

[7] = system: Receptor-type tyrosine-protein kinase FLT3 (Homo sapiens), P36888 [N841I]; assay: Binding affinity to human partial length FLT3 N841I mutant (V592 to Y969 residues) expressed in bacterial expression system assessed as residual binding level at 1 uM by Kinomescan method relative to control
Procedure, shortened: (§3)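 Kinome-wide single-concentration binding screen (KINOMEscan) at 1 μM against a panel of 468 purified kinases and mutants. Read-out is relative binding of each kinase compared with control. Selectivity across the panel was summarised as an S(10) score.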

[8] = molecular target: Serine/threonine-protein kinase haspin (Homo sapiens) (UniProt Q8TF76); assay: Binding affinity to wild-type human partial length HASPIN (I452 to K798 residues) expressed in mammalian expression system assessed as residual binding level at 1 uM by Kinomescan method relative to control; procedure, shortened: as §2
Serine/threonine-protein kinase haspin (Homo sapiens), sequence (Q8TF76 whole entry, the tested form may be a part): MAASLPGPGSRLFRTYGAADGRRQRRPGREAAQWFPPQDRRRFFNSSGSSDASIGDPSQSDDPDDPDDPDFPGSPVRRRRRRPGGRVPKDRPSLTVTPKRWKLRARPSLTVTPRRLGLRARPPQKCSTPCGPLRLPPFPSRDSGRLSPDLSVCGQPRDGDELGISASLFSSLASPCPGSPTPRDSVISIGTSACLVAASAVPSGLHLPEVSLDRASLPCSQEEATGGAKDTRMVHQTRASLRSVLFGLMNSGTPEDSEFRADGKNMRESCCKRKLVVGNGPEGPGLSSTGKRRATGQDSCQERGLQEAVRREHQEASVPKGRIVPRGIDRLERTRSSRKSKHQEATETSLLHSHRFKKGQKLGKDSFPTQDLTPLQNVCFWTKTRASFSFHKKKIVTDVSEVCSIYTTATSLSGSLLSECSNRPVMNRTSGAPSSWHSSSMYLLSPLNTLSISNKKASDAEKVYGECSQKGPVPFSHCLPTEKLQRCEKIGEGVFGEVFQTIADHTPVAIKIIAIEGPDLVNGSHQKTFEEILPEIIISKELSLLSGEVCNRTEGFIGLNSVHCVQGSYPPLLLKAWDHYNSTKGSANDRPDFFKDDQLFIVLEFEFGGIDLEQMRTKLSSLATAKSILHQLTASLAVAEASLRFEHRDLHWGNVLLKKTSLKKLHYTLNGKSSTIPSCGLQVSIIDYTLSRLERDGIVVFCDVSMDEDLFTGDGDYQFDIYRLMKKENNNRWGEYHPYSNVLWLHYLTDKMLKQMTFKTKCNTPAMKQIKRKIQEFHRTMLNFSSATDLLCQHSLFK

[9] = molecular target: Insulin receptor-related protein (Homo sapiens) (UniProt P14616); assay: Binding affinity to wild-type human partial length INSRR (R950 to E1278 residues) expressed in bacterial expression system assessed as residual binding level at 1 uM by Kinomescan method relative to control
[10] = molecular target: Serine/threonine-protein kinase MARK1 (Homo sapiens) (UniProt Q9P0L2); assay: Binding affinity to wild-type human partial length MARK1 (Q30 to T341 residues) expressed in bacterial expression system assessed as residual binding level at 1 uM by Kinomescan method relative to control
[11] = molecular target: Serine/threonine-protein kinase 3 (Homo sapiens) (UniProt Q13188); assay: Binding affinity to wild-type human partial length MST2 (D17 to E318 residues) expressed in bacterial expression system assessed as residual binding level at 1 uM by Kinomescan method relative to control
[12] = molecular target: Serine/threonine-protein kinase PAK 1 (Homo sapiens) (UniProt Q13153); assay: Binding affinity to wild-type human partial length PAK1 (S149 to H545 residues) expressed in bacterial expression system assessed as residual binding level at 1 uM by Kinomescan method relative to control
Serine/threonine-protein kinase PAK 1 (Homo sapiens), sequence (Q13153 whole entry, the tested form may be a part): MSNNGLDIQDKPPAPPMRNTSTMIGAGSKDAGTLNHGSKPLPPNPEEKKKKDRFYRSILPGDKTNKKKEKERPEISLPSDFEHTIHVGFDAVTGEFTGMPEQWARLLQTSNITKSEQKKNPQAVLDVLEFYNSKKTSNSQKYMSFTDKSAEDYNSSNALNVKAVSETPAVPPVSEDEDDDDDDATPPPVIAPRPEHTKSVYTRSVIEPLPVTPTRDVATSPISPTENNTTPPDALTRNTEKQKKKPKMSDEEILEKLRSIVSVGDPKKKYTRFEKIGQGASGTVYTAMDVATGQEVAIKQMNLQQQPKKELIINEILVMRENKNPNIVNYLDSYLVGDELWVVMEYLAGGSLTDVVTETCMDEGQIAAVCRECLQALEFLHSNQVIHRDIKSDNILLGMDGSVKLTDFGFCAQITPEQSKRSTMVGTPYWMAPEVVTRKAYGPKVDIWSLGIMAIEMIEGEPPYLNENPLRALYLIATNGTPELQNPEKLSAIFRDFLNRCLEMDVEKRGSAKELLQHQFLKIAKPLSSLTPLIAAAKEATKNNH

[13] = molecular target: Serine/threonine-protein kinase PAK 6 (Homo sapiens) (UniProt Q9NQU5); assay: Binding affinity to wild-type human partial length PAK6 (N298 to C681 residues) expressed in bacterial expression system assessed as residual binding level at 1 uM by Kinomescan method relative to control
Serine/threonine-protein kinase PAK 6 (Homo sapiens), sequence (Q9NQU5 whole entry, looked up, the tested form may be a part, canonical isoform): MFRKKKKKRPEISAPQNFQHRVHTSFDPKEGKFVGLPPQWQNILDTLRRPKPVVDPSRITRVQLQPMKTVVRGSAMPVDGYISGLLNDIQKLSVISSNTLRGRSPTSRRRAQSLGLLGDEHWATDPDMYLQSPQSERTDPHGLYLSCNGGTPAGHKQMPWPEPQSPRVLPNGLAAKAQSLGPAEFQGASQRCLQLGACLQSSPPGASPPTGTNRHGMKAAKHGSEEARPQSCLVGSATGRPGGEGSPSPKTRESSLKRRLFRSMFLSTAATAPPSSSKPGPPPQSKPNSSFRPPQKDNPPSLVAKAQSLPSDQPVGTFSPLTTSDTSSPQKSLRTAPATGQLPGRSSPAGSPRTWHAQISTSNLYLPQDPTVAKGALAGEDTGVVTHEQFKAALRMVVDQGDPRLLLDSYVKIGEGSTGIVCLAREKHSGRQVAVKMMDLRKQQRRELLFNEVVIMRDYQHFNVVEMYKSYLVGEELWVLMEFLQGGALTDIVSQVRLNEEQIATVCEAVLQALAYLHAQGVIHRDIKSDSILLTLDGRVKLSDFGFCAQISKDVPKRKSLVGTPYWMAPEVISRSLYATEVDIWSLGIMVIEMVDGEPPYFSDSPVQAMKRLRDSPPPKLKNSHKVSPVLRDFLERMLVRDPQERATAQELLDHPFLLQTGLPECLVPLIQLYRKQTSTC

[14] = system: Phosphatidylinositol 4,5-bisphosphate 3-kinase catalytic subunit alpha isoform (Homo sapiens), P42336 [Q546K]; assay: Binding affinity to human partial length PIK3CA Q546K mutant (R108 to N1068 residues) expressed in mammalian expression system assessed as residual binding level at 1 uM by Kinomescan method relative to control; procedure, shortened: as §3
[15] = molecular target: Serine/threonine-protein kinase PLK4 (Homo sapiens) (UniProt O00444); assay: Binding affinity to wild-type human partial length PLK4 (M1 to S273 residues) expressed in mammalian expression system assessed as residual binding level at 1 uM by Kinomescan method relative to control
[16] = molecular target: Dual serine/threonine and tyrosine protein kinase (Homo sapiens) (UniProt Q6XUX3); assay: Binding affinity to wild-type human full length RIPK5 (M1 to T929 residues) expressed in mammalian expression system assessed as residual binding level at 1 uM by Kinomescan method relative to control; procedure, shortened: as §1
[17] = molecular target: TGF-beta receptor type-2 (Homo sapiens) (UniProt P37173); assay: Binding affinity to wild-type human partial length TGFBR2 (I218 to K567 residues) expressed in bacterial expression system assessed as residual binding level at 1 uM by Kinomescan method relative to control
[18] = molecular target: Testis-specific serine/threonine-protein kinase 3 (Homo sapiens) (UniProt Q96PN8); assay: Binding affinity to wild-type human full length TSSK3 (M1 to T268 residues) expressed in mammalian expression system assessed as residual binding level at 1 uM by Kinomescan method relative to control; procedure, shortened: as §1
Testis-specific serine/threonine-protein kinase 3 (Homo sapiens), sequence (Q96PN8 whole entry, the tested form may be a part): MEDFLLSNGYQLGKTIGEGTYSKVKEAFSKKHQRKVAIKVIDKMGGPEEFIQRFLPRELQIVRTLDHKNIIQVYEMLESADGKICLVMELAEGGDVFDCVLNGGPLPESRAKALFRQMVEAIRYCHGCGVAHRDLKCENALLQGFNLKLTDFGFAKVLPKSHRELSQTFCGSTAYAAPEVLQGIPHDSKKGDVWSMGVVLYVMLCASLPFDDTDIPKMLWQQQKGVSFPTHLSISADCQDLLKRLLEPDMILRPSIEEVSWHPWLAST

[19] = molecular target: Non-receptor tyrosine-protein kinase TYK2 (Homo sapiens) (UniProt P29597); assay: Binding affinity to wild-type human partial length TYK2 JH2 pseudokinase domain (G556 to D888 residues) expressed in mammalian expression system assessed as residual binding level at 1 uM by Kinomescan method relative to control
[20] = molecular target: Serine/threonine-protein kinase VRK2 (Homo sapiens) (UniProt Q86Y07); assay: Binding affinity to wild-type human partial length VRK2 (M1 to T336 residues) expressed in mammalian expression system assessed as residual binding level at 1 uM by Kinomescan method relative to control
[21] = molecular target: Platelet-derived growth factor receptor alpha (Homo sapiens, UniProt P16234); assay: Inhibition of PDGFRalpha autophosphorylation at Y754 residue in human EOL-1 cells up to 300 nM after 2 hrs by Western blot method; assay type: cell-based
[22] = system: Platelet-derived growth factor receptor alpha (Homo sapiens), P16234 [T674I]; assay: Inhibition of TEL-fused PDGFRalpha T674I mutant (unknown origin) expressed in mouse BA/F3 cells assessed as growth inhibition after 72 hrs by CellTiter-Glo or CCK-8 assay; assay type: cell-based
Platelet-derived growth factor receptor alpha (Homo sapiens), P16234 [T674I], sequence (P16234 whole entry T674I, the tested form may be a part): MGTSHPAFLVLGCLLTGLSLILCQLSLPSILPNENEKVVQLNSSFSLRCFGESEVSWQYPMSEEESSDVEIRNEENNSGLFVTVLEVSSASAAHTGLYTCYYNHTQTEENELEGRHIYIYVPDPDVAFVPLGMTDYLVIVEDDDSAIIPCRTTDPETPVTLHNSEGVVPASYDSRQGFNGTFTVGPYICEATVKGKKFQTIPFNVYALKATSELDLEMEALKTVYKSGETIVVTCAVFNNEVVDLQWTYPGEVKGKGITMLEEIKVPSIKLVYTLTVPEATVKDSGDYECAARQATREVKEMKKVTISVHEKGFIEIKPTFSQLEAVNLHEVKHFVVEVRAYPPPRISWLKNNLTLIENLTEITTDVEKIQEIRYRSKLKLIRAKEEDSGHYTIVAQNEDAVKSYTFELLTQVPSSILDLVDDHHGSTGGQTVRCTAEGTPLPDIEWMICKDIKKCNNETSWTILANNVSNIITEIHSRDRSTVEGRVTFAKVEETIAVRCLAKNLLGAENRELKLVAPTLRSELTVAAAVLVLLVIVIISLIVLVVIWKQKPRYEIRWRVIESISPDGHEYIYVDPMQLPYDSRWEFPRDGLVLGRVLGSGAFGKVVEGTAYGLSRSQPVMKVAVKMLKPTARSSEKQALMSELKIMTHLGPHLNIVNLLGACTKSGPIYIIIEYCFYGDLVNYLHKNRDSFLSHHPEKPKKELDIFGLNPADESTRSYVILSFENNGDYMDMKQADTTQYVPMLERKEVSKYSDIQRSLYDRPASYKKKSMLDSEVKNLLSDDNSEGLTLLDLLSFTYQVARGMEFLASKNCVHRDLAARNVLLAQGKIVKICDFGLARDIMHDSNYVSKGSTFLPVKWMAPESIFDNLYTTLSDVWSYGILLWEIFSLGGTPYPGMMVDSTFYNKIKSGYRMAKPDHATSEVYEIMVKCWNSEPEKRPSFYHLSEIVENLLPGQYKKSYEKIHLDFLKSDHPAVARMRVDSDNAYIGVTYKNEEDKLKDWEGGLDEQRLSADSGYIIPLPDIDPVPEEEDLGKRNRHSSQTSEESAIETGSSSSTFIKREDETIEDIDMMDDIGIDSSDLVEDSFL

Ankyrin repeat and protein kinase domain-containing protein 1 (Homo sapiens), sequence (Q8NFD2 whole entry, the tested form may be a part): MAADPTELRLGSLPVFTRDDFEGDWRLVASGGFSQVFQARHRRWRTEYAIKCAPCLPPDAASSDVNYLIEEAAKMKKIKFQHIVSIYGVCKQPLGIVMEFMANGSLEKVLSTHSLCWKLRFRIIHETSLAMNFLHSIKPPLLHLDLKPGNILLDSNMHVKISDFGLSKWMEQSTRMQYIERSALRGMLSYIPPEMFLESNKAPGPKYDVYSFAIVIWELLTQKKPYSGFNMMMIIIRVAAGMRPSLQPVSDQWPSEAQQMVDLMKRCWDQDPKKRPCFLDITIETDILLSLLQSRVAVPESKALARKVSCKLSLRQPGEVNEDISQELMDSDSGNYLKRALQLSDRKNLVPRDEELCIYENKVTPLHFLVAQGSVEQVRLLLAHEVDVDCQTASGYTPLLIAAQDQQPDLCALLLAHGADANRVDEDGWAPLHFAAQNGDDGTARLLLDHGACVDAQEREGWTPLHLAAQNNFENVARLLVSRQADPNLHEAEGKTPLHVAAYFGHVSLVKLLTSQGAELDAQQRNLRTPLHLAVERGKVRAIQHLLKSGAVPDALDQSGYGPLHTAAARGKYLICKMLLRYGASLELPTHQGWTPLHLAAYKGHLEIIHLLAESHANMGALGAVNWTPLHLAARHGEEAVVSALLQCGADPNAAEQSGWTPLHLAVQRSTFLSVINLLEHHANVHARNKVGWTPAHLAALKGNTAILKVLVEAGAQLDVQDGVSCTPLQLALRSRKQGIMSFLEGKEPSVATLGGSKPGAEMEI

Cc1ccc(NC(=O)c2ccc(CN(CCN(C)C)C(=O)c3cccnc3)cc2)cc1Nc1nccc(-c2cccnc2)n1
Activity [1]: 100% | Activity [2]: 99% | Activity [3]: 92% | Activity [4]: 78% | Activity [5]: 100% | Activity [6]: 83% | Activity [7]: 100% | Activity [8]: 72% | Activity [9]: 96% | Activity [10]: 97% | Activity [11]: 100% | Activity [12]: 95% | Activity [13]: 90% | Activity [14]: 90% | Activity [15]: 88% | Activity [16]: 81% | Activity [17]: 100% | Activity [18]: 100% | Activity [19]: 91% | Activity [20]: 100% | inhibition [21]: inactive | GI50 [22]: > 10 µM

Source: ChEMBL document CHEMBL4229344 (Eur J Med Chem, 2018)
